Reference: ChEMBL document CHEMBL1255569, “Synthesis of ester prodrugs of 9-(S)-[3-hydroxy-2-(phosphonomethoxy)propyl]-2,6-diaminopurine (HPMPDAP) as anti-poxvirus agents” (J Med Chem, 2010)

Legend:
Vaccinia virus = experiment: Antiviral activity against Vaccinia virus infected in HEL assessed as reduction in virus-induce cytopathicity; assay type: functional, organism-based; details: Orthopoxvirus vaccinia
Human betaherpesvirus 5 [1] = experiment: Antiviral activity against Human cytomegalovirus AD169 infected in HEL assessed as reduction in virus-induce cytopathicity; assay type: functional, organism-based; details: Human betaherpesvirus 5, AD169
Human betaherpesvirus 5 [2] = experiment: Antiviral activity against Human cytomegalovirus Davis infected in HEL assessed as reduction in virus-induce cytopathicity; assay type: functional, organism-based; details: Human betaherpesvirus 5, Davis
Human betaherpesvirus 6 = experiment: Antiviral activity against Human herpesvirus 6 infected in HEL assessed as reduction in virus-induce cytopathicity; assay type: functional, organism-based
[3] = Cytotoxicity against HEL assessed as change in cell morphology; assay type: cell-based; details: human, HEL cells
Method in brief: (§1)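 Microscopic inspection of cultures exposed to test compounds. MCC is the minimum compound concentration causing a microscopically detectable alteration of cell morphology.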

[4] = Cytotoxicity against human HSB2 cells assessed as change in cell morphology; assay type: cell-based, CCRF-HSB-2; method in brief: as §1
[5] = Cytotoxicity against HEL; assay type: cell-based; details: human, HEL cells
Method in brief: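 HEL cells were seeded at 5 × 10³ cells/well and allowed to proliferate for 24 h, then given medium with graded compound concentrations. After 3 days at 37 °C, cells were counted with a Coulter counter. CC50 (μM) is the concentration halving proliferation relative to untreated controls, estimated from plots of cell number (% of control) against concentration.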

Human alphaherpesvirus 1 [6] = experiment: Antiviral activity against HSV1 KOS infected in HEL assessed as reduction in virus-induce cytopathicity; assay type: functional, organism-based; details: Human alphaherpesvirus 1, KOS
Human alphaherpesvirus 1 [7] = experiment: Antiviral activity against acyclovir-resistant HSV1 KOS infected in HEL assessed as reduction in virus-induce cytopathicity; assay type: functional, organism-based; details: Human alphaherpesvirus 1, KOS
Human alphaherpesvirus 2 = experiment: Antiviral activity against […] infected in HEL assessed as reduction in virus-induce cytopathicity; assay type: functional, organism-based; details: Human alphaherpesvirus 2, strain G
Human alphaherpesvirus 3 [8] = experiment: Antiviral activity against acyclovir-resistant VZV OKA infected in HEL assessed as reduction in virus-induce cytopathicity; details: Human alphaherpesvirus 3, OKA
Human alphaherpesvirus 3 [9] = experiment: Antiviral activity against acyclovir-resistant VZV 07/1 infected in HEL assessed as reduction in virus-induce cytopathicity; details: Human alphaherpesvirus 3, 07/1

Row | SMILES | EC50 (Vaccinia virus) [µM] | EC50 (Human betaherpesvirus 5 [1]) [µM] | EC50 (Human betaherpesvirus 5 [2]) [µM] | EC50 (Human betaherpesvirus 6) [µM] | MCC [3] [µM] | MCC [4] [µM] | CC50 [5] [µM] | EC50 (Human alphaherpesvirus 1 [6]) [µM] | EC50 (Human alphaherpesvirus 1 [7]) [µM] | EC50 (Human alphaherpesvirus 2) [µM] | EC50 (Human alphaherpesvirus 3 [8]) [µM] | EC50 (Human alphaherpesvirus 3 [9]) [nM] | MCC [5] [mM] | CC50 [3] [µM]
1 | CC(C)OC(=O)[C@@H](CO[P@@]1(=O)CO[C@@H](Cn2cnc3c(N)nc(N)nc32)CO1)NC(=O)[C@@H](N)C(C)C | 2.62 | 15.2 | 22.1 | > 177 | > 177 | > 177 | 148 | 7.97 | 7.1 | 1.42 | 1.06 | 250 | – | –
2 | CCCCCCCCCCCCCCCCOCCO[P@@]1(=O)CO[C@@H](Cn2cnc3c(N)nc(N)nc32)CO1 | 0.0026 | 0.011 | 0.005 | > 44 | 35.2 | 0.5 | 30 | 0.01 | 0.007 | 0.008 | 0.0018 | 0.18 | – | –
3 | Nc1nc(N)c2ncn(C[C@@H](CO)OCP(=O)(O)O)c2n1 | 0.5 | 11.2 | 6.4 | 17.6 | > 314 | 126 | > 314 | 2.86 | 1.35 | 2.83 | 0.22 | 8.2 | – | –
4 | CCCCCCCCCCCCCCCCOCCO[P@]1(=O)CO[C@@H](Cn2cnc3c(N)nc(N)nc32)CO1 | 0.0035 | 0.015 | 0.008 | > 44 | 35.2 | 0.5 | 28.1 | 0.026 | 0.017 | 0.026 | 0.004 | 0.7 | – | –
5 | CC(C)OC(=O)[C@@H](CO[P@]1(=O)CO[C@@H](Cn2cnc3c(N)nc(N)nc32)CO1)NC(=O)[C@@H](N)C(C)C | 2.02 | 12 | 7.1 | > 177 | ≥ 177 | 177 | 159 | 5.58 | 3.52 | 2.3 | 0.73 | 200 | – | –
6 | CC(C)(C)C(=O)OCOP1(=O)CO[C@@H](Cn2cnc3c(N)nc(N)nc32)CO1 (some centres not stated) | 0.183 | 6.94 | 6.8 | 7.63 | ≥ 231 | 62.5 | ≥ 201 | 2.22 | 2.41 | 1.34 | 0.3 | 93 | – | –
7 | CCCCCCCCCCCCCCCCOCCCOP(=O)(O)CO[C@H](CO)Cn1cnc2c(N)nc(N)nc21 | 0.00074 | 0.021 | 0.0037 | 10.3 | ≥ 6.4 | 40 | ≥ 161 | 0.0045 | 0.0027 | 0.0071 | 0.0027 | 0.21 | – | –
8 | CCCCCCCCCCCCCCCCCCOCCOP(=O)(O)CO[C@H](CO)Cn1cnc2c(N)nc(N)nc21 | 0.00074 | 0.041 | 0.0094 | 34.6 | ≥ 6.3 | ≥ 39.3 | 18.8 | 0.0008 | 0.00085 | 0.0022 | 0.0013 | 0.08 | – | –
9 | CC(C)(C)C(=O)OCO[P@]1(=O)CO[C@@H](Cn2cnc3c(N)nc(N)nc32)CO1 | 0.37 | 14 | 15.5 | 14.6 | ≥ 231 | 64.7 | > 222 | 1.83 | 3.33 | 1.78 | 0.72 | 160 | – | –
10 | CCCCCCCCCCCCCCCCCCOCCO[P@]1(=O)CO[C@@H](Cn2cnc3c(N)nc(N)nc32)CO1 | 0.052 | 0.015 | 0.0034 | > 42 | 6.7 | 0.5 | 129 | 0.03 | 0.017 | 0.037 | 0.045 | 10 | – | –
11 | Nc1nc(N)c2ncn(C[C@@H](CO)OCP(=O)(O)OCC(F)(F)F)c2n1 | 7.95 | 44 | 54.2 | > 62 | > 250 | > 62 | > 250 | 5.6 | 5 | 10.7 | 2.27 | 430 | – | –
12 | Nc1nc2c(ncn2COC(CO)CO)c(=O)[nH]1 [GANCICLOVIR] | – | 9.4 | 10.2 | – | ≥ 392 | – | 1080 | – | – | – | – | – | – | –
13 | CC(C)(C)C(=O)OCOP(=O)(O)CO[C@H](CO)Cn1cnc2c(N)nc(N)nc21 | 1.63 | 12.9 | 11.6 | 30.6 | > 227 | 227 | ≥ 227 | 2.76 | 2.95 | 3.15 | 0.79 | 340 | – | –
14 | Nc1nc(N)c2ncn(C[C@H]3COP(=O)(O)CO3)c2n1 | 0.53 | 15 | 10 | – | > 333 | – | > 333 | 3.6 | 3.6 | 4.33 | 0.37 | 770 | – | –
15 | CCCCCCCCCCCCCCCCOCCCOP1(=O)CO[C@@H](Cn2cnc3c(N)nc(N)nc32)CO1 (some centres not stated) | 0.011 | 0.034 | 0.021 | 0.16 | 6.9 | 8.6 | 13.7 | 0.031 | 0.053 | 0.053 | 0.012 | 1.7 | – | –
16 | CCCCCCCCCCCCCCCCCCOCCO[P@@]1(=O)CO[C@@H](Cn2cnc3c(N)nc(N)nc32)CO1 | 0.005 | 0.027 | 0.008 | > 42 | 6.7 | 0.5 | 15.1 | 0.013 | 0.007 | 0.011 | 0.0047 | 0.7 | – | –
17 | CCCCOC(=O)c1ccccc1OP1(=O)CO[C@@H](Cn2cnc3c(N)nc(N)nc32)CO1 (some centres not stated) | 2.3 | 11.5 | 6.8 | > 205 | 103 | ≥ 205 | 168 | 5.36 | 3.1 | 3.76 | 0.53 | 120 | – | –
18 | Nc1nc2c(ncn2COCCO)c(=O)[nH]1 [ACYCLOVIR] | – | – | – | – | > 444 | – | – | – | 125 | 0.3 | – | – | 1.58 | –
19 | O=c1[nH]c(=O)n([C@H]2C[C@H](O)[C@@H](CO)O2)cc1/C=C/Br [BRIVUDINE] | – | – | – | – | – | – | 339 | 0.03 | > 150 | 75.3 | 0.016 | 137000 | – | > 300
20 | Nc1nc(N)c2ncn(C[C@H]3COP(=O)(OCC(F)(F)F)CO3)c2n1 (some centres not stated) | 2.08 | 19.1 | 24.4 | 177 | > 239 | > 239 | ≥ 219 | 6.57 | 4.78 | 1.91 | 0.62 | 170 | – | –
21 | Nc1ccn(C[C@@H](CO)OCP(=O)(O)O)c(=O)n1 [CIDOFOVIR] | 7.3 | 1.14 | 0.79 | – | ≥ 317 | – | 511 | 1.62 | 1.37 | 2.19 | 0.13 | 110 | – | –
